Screening results: PubChem, The Scripps Research Institute Molecular Screening Center
proCasp7 act = activates human procaspase-7, counter-screen for procaspase-3 activators. P55210. recombinant procaspase-7, Ac-DEVD-pNA absorbance 405 nm; D23A/D198A/D206A triple mutant, cannot self-cleave; scale: DMSO 0, 5 µM enzyme 100. activation, % at 8.5 µM. actives 0.093% (n = 330,000). AID 463210;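 active = percent activation above the screen-wide mean plus 3 SD, cut at about 25% in these data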
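Test system: Procaspase-7 triple mutant (PC-7 D3A). Also added: Ac-DEVD-pNA substrate, 400 µM as added. Schedule: 1 h enzyme–compound preincubation and 2 h substrate reaction, both 25 °C. Signal: p-Nitroaniline absorbance at 405 nm, read at 0 and 120 min. Control set: low DMSO alone, high DMSO plus 5 µM PC-7.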
PLCg1 inh = inhibitors of human phospholipase C gamma1; inhibition, % at 12.2 µM; actives 0.84% (n = 370,000); purified PLC-gamma1, fluorogenic substrate, fluorescence
procasp3 activ = activators of human procaspase-3 | activation, % at 8.5 µM | recombinant procaspase-3 D3A, Ac-DEVD-pNA absorbance 405 nm | P42574 | actives 0.11% (n = 330,000) | AID 463141;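 active = activation above the mean of all tested compounds plus 3 SD, cut at about 21% in these data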;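 also: 0% = DMSO alone and 100% = DMSO wells spiked with extra 5 µM PC-3 D3A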
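Compound: 8.5 µM single point, 0.8% DMSO / Material: Autoprocessing-dead procaspase-3 D3A mutant enzyme / Timing: 1 h preincubation plus 2 h reaction at 25 °C / Medium: Zinc-free HEPES/NaCl buffer with 0.01% Triton X-100 at pH 7.4 / Technique: 405 nm absorbance of p-nitroaniline, reads at 0 and 120 min / Repeats: one well per compound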
HGIII-sPLA2 inh = Inhibits HGIII-sPLA2 liposome hydrolysis, primary screen; QFRET BODIPY PC-A2 liposome hydrolysis, fluorescence; inhibition, % at 12.2 µM; actives 0.56% (n = 370,000); AID 743126;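 active = inhibition above mean plus 3 SD of compounds lying within the high and low control bounds, cut at about 19% in these data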;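 also: 0% = median of test compound wells and 100% = no enzyme DMSO wells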
PLC-beta3 inh = PLC-beta3 (human) inhibition, primary screen; Q01970; inhibition, % at 12.2 µM; AID 720704; Purified PLC-beta3, fluorogenic substrate, fluorescence; actives 0.18% (n = 370,000); in the data active = inhibition above about 11%;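 also: 0% = median of compound wells on plate and 100% = full blocker control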
PLCgamma1 ctr = inhibits human PLC-gamma1 in PLC-beta3 counter-screen | shares compounds with PLCg1 inh | purified PLC-gamma1, fluorogenic substrate, fluorescence | inhibition, % at 12.3 µM | actives 3.1% (n = 3,300) | AID 743258
PLCb3 confirm = human PLC-beta3 inhibition, confirmation; shares compounds with PLCg1 inh; purified PLC-beta3, fluorogenic substrate fluorescence; inhibition, % at 12.3 µM; actives 1% (n = 3,300); in the data active = inhibition above about 11%
Numbers without * were called inactive; i = inactive; . = not tested or not shown. The list is not random: actives were taken first. Their share in the collection is about 1.6%. Rule as the data show it, unless noted: active = inhibition above about 9.5%; inactive = the rest.

SMILES	proCasp7 act	PLCg1 inh	procasp3 activ	HGIII-sPLA2 inh	PLC-beta3 inh	PLCgamma1 ctr	PLCb3 confirm
COc1ccc(CNC(=O)C2(CC3CC(c4ccccc4)=NO3)CCN(C(=O)C3(C)CC3)CC2)cc1 (stereo unspecified)	-6	11*	7	0	7	-2	2
CC(NC(C)c1ccccc1Cl)C(=O)Nc1cccc(S(=O)(=O)N2CCCCC2)c1 (stereo unspecified)	0	9.8*	-3	-12	-5	1	1
Cc1cc(C)c2c(N)c(C(=O)Nc3ncc(C)s3)sc2n1	-3	i	-12	12	i	.	.
O=C(NCc1ccccn1)c1ccccc1OCc1ccccc1Cl	.	3	.	4	-5	.	.
CCc1nnc(N/N=C/c2c(F)cccc2Cl)n1N	-5	14*	-13	5	3	-9	-4
COC(=O)[C@]12CCCCC=C1N(Cc1ccccc1)C(=O)[C@H](CC(=O)NCCCCc1ccccc1)C2	.	0	.	-12	0	.	.
O=C(CSc1nc(=O)n(Cc2ccccn2)c2c1CCC2)Nc1ccc(F)cc1F	4	13*	-8	14	7	-2	1
CN(Cc1ccccc1)C(=O)c1cccc(NC(=O)Cc2ccc(NC(=O)C3CCCN(C(=O)C4CCCC4)C3)cc2)c1 (stereo unspecified)	.	-1	.	-28	0	.	.
CC(C)Cn1cnc2c(Sc3c([N+](=O)[O-])ncn3C)nc(N)nc21	.	22*	.	-1	12*	2	5
CCOc1ccc(OCCC(=O)N2CCc3cc(OC)c(OC)cc3C2)cc1	-4	-6	4	0	-11	.	.
COc1ccc(C(=O)NCC(c2ccccc2)N2CCCC2)cc1S(=O)(=O)N1CCOCC1 (stereo unspecified)	-2	-1	3	-1	-7	.	.
N#Cc1ccccc1S(=O)(=O)N1CCN(CC(O)CN2CCOCC2)CC1 (stereo unspecified)	3	9.7*	1	13	0	-4	1
Clc1ccccc1OCCCn1ccnc1	8	0	0	-3	-3	.	.
Cc1nn(CC(=O)O)c(C)c1N	7	1	2	10	-6	.	.
O=C(OCC(=O)C12CC3CC(CC(C3)C1)C2)c1cnccn1	-9	12*	-4	5	3	1	1
CCCn1c(=O)c(F)cn(Cc2ccc(OC)c([N+](=O)[O-])c2)c1=O	-1	4	4	1	12*	-5	0
Cc1ccc(NC(=O)CSc2cccc[n+]2[O-])c([N+](=O)[O-])c1	-1	6	3	4	-4	.	.
CCOc1ccc(-n2nnnc2SCC(=O)Nc2cccc(O)c2)cc1	4	13*	-94	-25	4	-3	-3
CN(CC(O)CN)CC(O)CN1CCCCC1 (stereo unspecified)	-2	9.6*	0	5	2	-4	-2
C=CCn1c(SCc2cccc(OC)c2)nnc1-c1ccncc1	9	12*	8	6	0	0	-3
CCOC(=O)C1=C(COc2ccccc2)NC(=O)NC1c1ccc(Br)cc1 (stereo unspecified)	-8	1	3	-4	6	.	.
COc1ccc(CCNC(=O)C(=O)NCc2cccs2)cc1OC	7	-2	4	3	1	.	.
Cc1ccsc1/C=N/NC(=O)c1nnn(-c2nonc2N)c1CSc1ccccc1	10	1	5	-3	-6	.	.
CCOC(=O)C(C)c1c(C)[nH]c(=S)[nH]c1=O (stereo unspecified)	-2	11*	-3	16	9	-3	-7
COCOc1cccc(CN2CCC2(C)C(=O)Nc2ccc(C)cc2)c1 (stereo unspecified)	.	13*	.	3	0	-7	-5
Cn1c(N=Nc2ccccc2)nc2ccccc21	2	8	1	0	12*	-2	-2
COCc1nnc(NC(=O)c2ccc(NC(C)=O)cc2)s1	-6	4	0	13	14*	-6	-1
COc1ccc(C(CCN2CCOCC2)c2c(O)cc(OC)cc2OC)cc1 (stereo unspecified)	-8	0	-11	-5	3	.	.
CC(C)(C)c1cc(=O)n(-c2ccccc2)[nH]1	0	28*	8	-2	9	7	2
